The text below walks through data of ChEMBL document CHEMBL3085673, “The design of a novel series of muscarinic receptor antagonists leading to AZD8683, a potential inhaled treatment for COPD” (Bioorg Med Chem Lett, 2013).

In data set [1] the target is Muscarinic acetylcholine receptor M3 (Homo sapiens, UniProt P20309). The experiment in a line: Displacement of [3H]NMS from recombinant human M3 receptor expressed in CHO-K1 cells after 16 hrs by SPA method. The format is cell-based. In a few lines:
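Nonspecific binding defined with atropine 1 µM; eight total-binding replicates per plate. Incubated at room temperature at least 16 h to equilibrium before counting; n ≥ 2.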

The nature of data set [2]: Plasma protein binding in human. The following applies: for fraction unbound: read-out: PPB (converted). The format is ADME, cell-free.
Data set [3] can be described thus: Intrinsic clearance in human liver microsomes. Format: ADME. The note with it: read-out: CLH.

Some results are limits rather than exact numbers.

Chain of Muscarinic acetylcholine receptor M3 (P20309 whole entry): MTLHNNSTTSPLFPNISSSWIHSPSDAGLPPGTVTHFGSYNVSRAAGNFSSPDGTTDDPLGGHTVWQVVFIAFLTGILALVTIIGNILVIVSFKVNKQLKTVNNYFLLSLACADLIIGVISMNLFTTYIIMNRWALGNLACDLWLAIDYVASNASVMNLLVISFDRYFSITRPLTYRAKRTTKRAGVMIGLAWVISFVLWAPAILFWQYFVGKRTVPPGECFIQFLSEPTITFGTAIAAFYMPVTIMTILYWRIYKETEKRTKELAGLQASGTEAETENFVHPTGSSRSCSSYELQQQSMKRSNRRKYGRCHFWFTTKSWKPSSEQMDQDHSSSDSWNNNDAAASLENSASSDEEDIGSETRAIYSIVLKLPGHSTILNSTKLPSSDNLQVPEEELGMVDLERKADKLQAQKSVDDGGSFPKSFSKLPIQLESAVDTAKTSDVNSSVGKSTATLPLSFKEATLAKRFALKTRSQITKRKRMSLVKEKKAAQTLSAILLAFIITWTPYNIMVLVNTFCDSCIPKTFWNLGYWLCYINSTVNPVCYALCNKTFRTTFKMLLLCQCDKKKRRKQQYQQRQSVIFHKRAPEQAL

Take `Cc1ccc(CCC[N+]23CCC(CC2)[C@@H](OC(=O)C2(C4=CC=CC4)CCCCCC2)C3)c(C)n1`: the IC50 in data set [1] was 1 nM. Further, in data set [2], the fraction unbound is 0.04. The microsomal CLint in data set [3] came out at 50 µL/min/mg.

Turning to `CC(C)(C)c1cc(NC(=O)C[N+]23CCC(CC2)[C@@H](OC(=O)C2(C4=CC=CC4)CCCCCC2)C3)no1`, in data set [1], the IC50 was 10 nM.

As for `O=C(O[C@H]1C[N+]2(Cc3ccccc3)CCC1CC2)C1(C2=CC=CC2)CCCCCC1`, in data set [1], the IC50 is 39.8 nM. In addition, in data set [3], the microsomal CLint worked out at 68 µL/min/mg.

Take `O=C(C[N+]12CCC(CC1)[C@@H](OC(=O)C1(C3=CC=CC3)CCCCCC1)C2)Nc1ncco1`: the IC50 in data set [1] is 12.6 nM. Moreover, the fraction unbound in data set [2] is 0.15. Further, the microsomal CLint in data set [3] was determined as 66 µL/min/mg.

With `O=C(C[N+]12CCC(CC1)[C@@H](OC(=O)C1(C3=CC=CC3)CCCCCC1)C2)Nc1ccc(C(F)(F)F)nc1`, the IC50 in data set [1] was 0.251 nM. Also, the microsomal CLint in data set [3] came to 5 µL/min/mg.

Regarding `O=C(O[C@H]1C[N+]2(Cc3ccn(-c4ccccc4)n3)CCC1CC2)C1(C2=CC=CC2)CCCCCC1`, the half-maximal inhibitory concentration (IC50) in data set [1] is 0.398 nM. In data set [3], the microsomal CLint was determined as 103 µL/min/mg.

On to `O=C(O[C@H]1C[N+]2(Cc3ccc(F)c(F)c3)CCC1CC2)C1(C2=CC=CC2)CCCCCC1`, for which the IC50 in data set [1] is 39.8 nM. Besides, the microsomal CLint in data set [3] was 55 µL/min/mg.

With `O=C(C[N+]12CCC(CC1)[C@@H](OC(=O)C1(C3=CC=CC3)CCCCCC1)C2)Nc1ccncc1`, in data set [1], the IC50 was 2.51 nM. For the same molecule, in data set [2], the fraction unbound was 0.05. Further, the microsomal CLint in data set [3] is 39 µL/min/mg.

`Cc1ccc(NC(=O)C[N+]23CCC(CC2)[C@@H](OC(=O)C2(C4=CC=CC4)CCCCCC2)C3)nc1`: in data set [1], the IC50 is 0.501 nM. Further, the fraction unbound in data set [2] was 0.019. Further, the microsomal CLint in data set [3] is 51 µL/min/mg.

Consider `O=C(O[C@H]1C[N+]2(CCCOc3ccccc3)CCC1CC2)C(O)(c1cccs1)c1cccs1.[Br-]` [ACLIDINIUM BROMIDE], for which the PPB entry in data set [2] is listed as “ND(Unstable)”. Besides, the microsomal CLint in data set [3] is more than 145 µL/min/mg.

Regarding `C[N+]1(C)CCC(OC(=O)C2(c3ccccc3)CCCCCC2)CC1`, the IC50 in data set [1] is 0.251 nM. Further, in data set [2], the fraction unbound is 0.27. In data set [3], the microsomal CLint was determined as 20 µL/min/mg.

In the case of `O=C(C[N+]12CCC(CC1)[C@@H](OC(=O)C1(C3=CC=CC3)CCCCCC1)C2)Nc1ccncn1`, the IC50 in data set [1] is 0.158 nM. Moreover, in data set [2], the fraction unbound was 0.11.

As for `O=C(C[N+]12CCC(CC1)[C@@H](OC(=O)C1(C3=CC=CC3)CCCCCC1)C2)Nc1cncnc1`, in data set [1], the IC50 was 0.631 nM. For the same molecule, in data set [3], the microsomal CLint turned out to be 32 µL/min/mg.

Turning to `O=C(C[N+]12CCC(CC1)[C@@H](OC(=O)C1(C3=CC=CC3)CCCCCC1)C2)Nc1cccnc1`, the IC50 in data set [1] is 0.2 nM. Further, the fraction unbound in data set [2] was 0.04. The microsomal CLint in data set [3] amounted to 40 µL/min/mg.

For the molecule `COc1cccc(C[N+]23CCC(CC2)[C@@H](OC(=O)C2(C4=CC=CC4)CCCCCC2)C3)c1`, the IC50 in data set [1] was 3.16 nM.

Turning to `O=C(C[N+]12CCC(CC1)[C@@H](OC(=O)C1(C3=CC=CC3)CCCCCC1)C2)Nc1ncns1`, the IC50 in data set [1] was 0.398 nM. Moreover, in data set [3], the microsomal CLint was 25 µL/min/mg.

Regarding `O=C(C[N+]12CCC(CC1)[C@@H](OC(=O)C1(C3=CC=CC3)CCCCCC1)C2)Nc1cc[nH]n1`, the IC50 in data set [1] was 0.1 nM. Further, the fraction unbound in data set [2] is 0.05. In addition, in data set [3], the microsomal CLint was found to be 37 µL/min/mg.

As to `O=C(C[N+]12CCC(CC1)[C@@H](OC(=O)C1(C3=CC=CC3)CCCCCC1)C2)Nc1nncs1`, in data set [1], the IC50 is 7.94 nM. For the same molecule, the fraction unbound in data set [2] is 0.06. For the same molecule, in data set [3], the microsomal CLint is 39 µL/min/mg.

With `Cc1ccnc(NC(=O)C[N+]23CCC(CC2)[C@@H](OC(=O)C2(C4=CC=CC4)CCCCCC2)C3)c1`, the IC50 in data set [1] is 0.794 nM. Also, the fraction unbound in data set [2] is 0.018. Further, in data set [3], the microsomal CLint is 30 µL/min/mg.

As to `N#Cc1ccc(CC[N+]23CCC(CC2)[C@@H](OC(=O)C2(C4=CC=CC4)CCCCCC2)C3)cc1`, the IC50 in data set [1] is 3.16 nM. In addition, the microsomal CLint in data set [3] worked out at 49 µL/min/mg.

Turning to `O=C(C[N+]12CCC(CC1)[C@@H](OC(=O)C1(C3=CC=CC3)CCCCCC1)C2)Nc1cccc(C(F)(F)F)n1`, in data set [1], the IC50 was 2.51 nM. Also, the fraction unbound in data set [2] was 0.004.

As to `O=C(C[N+]12CCC(CC1)[C@H](OC(=O)C1(C3=CC=CC3)CCCCCC1)C2)Nc1ccccn1`, the IC50 in data set [1] was 31.6 nM.

On to `O=C(C[N+]12CCC(CC1)[C@@H](OC(=O)C1(C3=CC=CC3)CCCCCC1)C2)NCCCNC(=O)c1ccccn1`, for which the IC50 in data set [1] was 6.31 nM. Besides, in data set [2], the fraction unbound was 0.026. The microsomal CLint in data set [3] worked out at 101 µL/min/mg.

With `O=C(C[N+]12CCC(CC1)[C@@H](OC(=O)C1(C3=CC=CC3)CCCCCC1)C2)Nc1ccc(F)cn1`, the IC50 in data set [1] was 0.631 nM. For the same molecule, in data set [2], the fraction unbound was 0.024.

Turning to `Cc1cnc(NC(=O)C[N+]23CCC(CC2)[C@@H](OC(=O)C2(C4=CC=CC4)CCCCCC2)C3)cn1`, the IC50 in data set [1] was 0.794 nM. The fraction unbound in data set [2] was 0.04. Moreover, the microsomal CLint in data set [3] stood at 27 µL/min/mg.

For the molecule `Cc1cc(NC(=O)C[N+]23CCC(CC2)[C@@H](OC(=O)C2(C4=CC=CC4)CCCCCC2)C3)ncn1`, the IC50 in data set [1] was 1 nM. The fraction unbound in data set [2] is 0.2. The microsomal CLint in data set [3] stood at 26 µL/min/mg.

Consider `O=C(C[N+]12CCC(CC1)[C@@H](OC(=O)C1(C3=CC=CC3)CCCCCC1)C2)Nc1ccc(C(F)(F)F)nn1`, for which the IC50 in data set [1] is 2.51 nM.

In the case of `C[N+]12CCC(CC1)[C@@H](OC(=O)C1(C3=CC=CC3)CCCCCC1)C2`, the IC50 in data set [1] was 2.51 nM. The fraction unbound in data set [2] is 0.27. Moreover, in data set [3], the microsomal CLint is 34 µL/min/mg.

On to `O=C(C[N+]12CCC(CC1)[C@@H](OC(=O)C1(C3=CC=CC3)CCCCCC1)C2)Nc1ccccc1`, for which the IC50 in data set [1] was 0.251 nM. Moreover, in data set [2], the fraction unbound is 0.006. The microsomal CLint in data set [3] turned out to be 27 µL/min/mg.

Consider `Cc1cncc(NC(=O)C[N+]23CCC(CC2)[C@@H](OC(=O)C2(C4=CC=CC4)CCCCCC2)C3)n1`, for which the IC50 in data set [1] was 0.631 nM. Also, the microsomal CLint in data set [3] worked out at 27 µL/min/mg.

For `O=C(C[N+]12CCC(CC1)[C@@H](OC(=O)C1(C3=CC=CC3)CCCCCC1)C2)Nc1ncccc1F`, the IC50 in data set [1] was 0.251 nM. The fraction unbound in data set [2] is 0.06. In addition, the microsomal CLint in data set [3] stood at 49 µL/min/mg.

With `Cn1ccc(CCC[N+]23CCC(CC2)[C@@H](OC(=O)C2(C4=CC=CC4)CCCCCC2)C3)n1`, the IC50 in data set [1] was 0.501 nM. For the same molecule, the fraction unbound in data set [2] is 0.06. Also, in data set [3], the microsomal CLint is 63 µL/min/mg.

Take `O=C(C[N+]12CCC(CC1)[C@@H](OC(=O)C1(C3=CC=CC3)CCCCCC1)C2)NCCNC(=O)c1cnccn1`: in data set [1], the IC50 is 3.16 nM. Also, the microsomal CLint in data set [3] was found to be 74 µL/min/mg.

Take `O=C(O[C@H]1C[N+]2(Cc3csc(-c4ccccc4)n3)CCC1CC2)C1(C2=CC=CC2)CCCCCC1`: the half-inhibitory concentration (IC50) in data set [1] is 25.1 nM. Also, the microsomal CLint in data set [3] turned out to be 133 µL/min/mg.

For the molecule `O=C(C[N+]12CCC(CC1)[C@@H](OC(=O)C1(C3=CC=CC3)CCCCCC1)C2)N1CCOCC1`, in data set [1], the IC50 is 100 nM. In addition, in data set [3], the microsomal CLint turned out to be 15 µL/min/mg.

Turning to `Cc1ccc(NC(=O)C[N+]23CCC(CC2)[C@@H](OC(=O)C2(C4=CC=CC4)CCCCCC2)C3)cn1`, the IC50 in data set [1] is 0.794 nM.

Take `Cc1nccc(NC(=O)C[N+]23CCC(CC2)[C@@H](OC(=O)C2(C4=CC=CC4)CCCCCC2)C3)n1`: the IC50 in data set [1] was 0.398 nM.

As for `Cc1ccc(NC(=O)C[N+]23CCC(CC2)[C@@H](OC(=O)C2(C4=CC=CC4)CCCCCC2)C3)nn1`, the IC50 in data set [1] was 0.794 nM. Further, in data set [2], the fraction unbound is 0.1. For the same molecule, the microsomal CLint in data set [3] amounted to 16 µL/min/mg.

For orientation: IC50 means the concentration that inhibits the measured activity by half.
